In data set [1] the target is T1, human 8-oxoguanine DNA glycosylase (OGG1) (Homo sapiens, UniProt O15527). The format is biochemical. As to conditions: for ΔΔG° cognate vs non-cognate ligand: from ratio of Ki values, T = 310 K; for increase in the affinity for OGG1 vs the corresponding non-cognate ligand: ratio of Ki (KM) values, vs dGMP, ss G11 or ds G11. The method in brief:
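Recombinant human OGG1 from E. coli BL21(DE3), with active enzyme titrated by burst-phase kinetics. Reaction: 0.5 nM enzyme and 22 nM (2 × KM) oxoG ds substrate in 50 mM Tris–HCl pH 7.5, 100 mM NaCl, 1 mM EDTA, 1 mM DTT, 37°C, 2–10 min, NaOH-quenched. Competitor spans 0.1–10 × I50. Ki = I50/3; ΔG° = –RT ln Kd (310 K); ΔΔG° from differences.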

The target in data set [2] is T1, human 8-oxoguanine DNA glycosylase (OGG1). As to conditions: cited from earlier work.
Data set [3] relates to E. coli 8-oxoguanine DNA glycosylase (Fpg). As to conditions: read-out: Ki (Fpg); cited from earlier work.
The mark [4] stands for this setting: read-out: Ki (affinity for OGG1).

Like-named read-outs stand apart in the source and are kept apart here.

T1 sequence (O15527 whole entry): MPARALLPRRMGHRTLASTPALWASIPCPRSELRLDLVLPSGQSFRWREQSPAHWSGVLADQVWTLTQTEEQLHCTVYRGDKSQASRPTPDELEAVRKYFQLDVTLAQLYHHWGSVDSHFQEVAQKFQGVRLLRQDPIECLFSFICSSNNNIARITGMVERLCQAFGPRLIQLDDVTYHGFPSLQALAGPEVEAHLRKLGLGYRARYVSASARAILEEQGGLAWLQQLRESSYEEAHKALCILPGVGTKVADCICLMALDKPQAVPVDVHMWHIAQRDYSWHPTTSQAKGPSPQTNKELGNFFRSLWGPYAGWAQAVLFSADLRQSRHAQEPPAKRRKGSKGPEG

Consider `O=P(O)(O)O` [Pi, orthophosphate, reference compound], for which the inhibitory constant (Ki) (in general, the equilibrium dissociation constant of an inhibitor or competing ligand from its target) in data set [1] worked out at 68000 µM.
Turning to `Nc1nc2c([nH]c(=O)n2[C@H]2C[C@H](O)[C@@H](COP(=O)(O)O)O2)c(=O)[nH]1` [oxo-dGMP, reference compound], the “cleavage by OGG1” value in data set [2] is reported as “not cleaved”. Moreover, in data set [1], the “ΔΔG° cognate vs non-cognate ligand” value was -0.8 kcal/mol and the “increase in the affinity for OGG1 vs the corresponding non-cognate ligand” value was 4.1 fold. Moreover, the “tighter binding than one non-cognate d(pN)n unit within DNA” value in data set [1] (vs extrapolated Ki = 12 mM) is roughly 7.5 fold.
For the compound “dCdp(TCTCCCTTCGCTCCTTTCCTCT) (5'-dC with phosphate prefix in name, chemistry otherwise not given here) [G11]”, the Ki in data set [3] was 10 µM; in data set [1] (setting [4]), 20 µM.
Take dCdp(TCTCCCTTCXCTCCTTTCCTCT) [OG11]: the “cleavage by OGG1” value in data set [2] is given as “not cleaved”. In data set [1], the “ΔΔG° cognate vs non-cognate ligand” value was roughly -3.3 kcal/mol and the “increase in the affinity for OGG1 vs the corresponding non-cognate ligand” value was 250 fold. Besides, the Ki in data set [1] (setting [4]) is 0.08 µM.
Regarding r(pA)10, the Ki in data set [1] (setting [4]) is 140 µM.
On the same count and under the same terms, for r(pC)10 the value was 130 µM.

Values taken from paper PMC3113562 (Nucleic Acids Research, 2011).
